Reference: the RNAGym collection of RNA variant scans (doi:10.1126/science.aae0568)
Fewer inactive variants are shown than the library holds.

B1: tRNA (parent)
chain: GUUCCGUUGGCGUAAUGGUAACGCGUCUCCCUCCUAAGGAGAAGACUGCGGGUUCGAGUCCCGUACGGAACG

Variants of: B1
Test: yeast fitness relative to wild type (ratio to wild type); higher = fitter; tRNA-Arg(CCU), competitive growth, 37 C, YPD
How it was run: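 A pool of Saccharomyces cerevisiae strains, each with a tRNA-Arg(CCU) gene variant at the native genomic locus, was competed in YPD at 37°C for 24 hours across six parallel replicates. The variants had been chemically synthesised at a 3% per-site mutation rate over 69 sites, and gene amplicons before and after competition were read by 100-nucleotide paired-end sequencing. Darwinian fitness relative to wild type rested on changes in genotype frequencies. Genotypes required ≥ 100 starting reads, and estimates < 0.5 were set to 0.5.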

Row | Variant | yeast fitness
1 | G12C C31U A57U | 0.603
2 | G12C C31U C62G | 0.557
3 | G12C C31U G50A | 0.677
4 | G12C C31U G68C | 0.505
5 | G12C C33A A42G | 0.733
6 | G12C C33G G44C A69C | ≤ 0.5
7 | G12C C33G G44C U54A | ≤ 0.5
8 | G12C C33U C46G U54A | ≤ 0.5
9 | G12C C33U U47C G48A G58A | ≤ 0.5
10 | G12C C34A G44A C46U G68A | ≤ 0.5
11 | G12C C34A G58C A65C A69C | ≤ 0.5
12 | G12C C34U C49U A57G | ≤ 0.5
13 | G12C C34U G44A G51C | ≤ 0.5
14 | G12C C34U G44A G52A C55U | ≤ 0.5
15 | G12C C46A | 0.928
16 | G12C C46U | 0.815
17 | G12C C46U C49G | 0.622
18 | G12C C49A | 0.562
19 | G12C C49U | 0.893
20 | G12C C49U G52C A57C A65C | 0.53
21 | G12C C49U U53C C60G | ≤ 0.5
22 | G12C C55G C66U | ≤ 0.5
23 | G12C C55U | 0.734
24 | G12C C61U C66U A70C | ≤ 0.5

Row | Variant | yeast fitness
25 | G12C C62G | 0.739
26 | G12C C62G C66U | ≤ 0.5
27 | G12C C62U A69U | 0.651
28 | G12C G17A | 0.673
29 | G12C G17A C46G C66A | ≤ 0.5
30 | G12C G17C C22A A42C | ≤ 0.5
31 | G12C G18C | 0.55
32 | G12C G18C G50C | ≤ 0.5
33 | G12C G18C U54C | ≤ 0.5
34 | G12C G23C G50A C55A | ≤ 0.5
35 | G12C G25A C33G A37G A40C C49G G67C | ≤ 0.5
36 | G12C G25A C49U | 0.67
37 | G12C G25C A69U | ≤ 0.5
38 | G12C G25U G44C | ≤ 0.5
39 | G12C G38A A40G A42C | ≤ 0.5
40 | G12C G39A A57U | ≤ 0.5
41 | G12C G39C G68C | ≤ 0.5
42 | G12C G41A C60G A65G | 0.519
43 | G12C G41C C46U | 0.596
44 | G12C G41C C60G | ≤ 0.5
45 | G12C G41C C66U | 0.551
46 | G12C G48A C66U | 0.784
47 | G12C G48C A70U | 0.539
48 | G12C G50A | 0.736

Row | Variant | yeast fitness
49 | G12C G50U | 0.836
50 | G12C G56A | 0.838
51 | G12C G56C | 0.694
52 | G12C G58C C60A A65C | ≤ 0.5
53 | G12C G67A | 0.771
54 | G12C G67C | 0.825
55 | G12C G68A | 0.945
56 | G12C U13A A20C A21G U26G | ≤ 0.5
57 | G12C U13A G38A | 0.576
58 | G12C U13A U16G C24G A69U | ≤ 0.5
59 | G12C U13C A20C C24G G39C | ≤ 0.5
60 | G12C U13C A40U G58C | ≤ 0.5
61 | G12C U13C C22U A43C G68C | ≤ 0.5
62 | G12C U13C U16A | 0.704
63 | G12C U13C U16A C29G G44C C49G A57C | ≤ 0.5
64 | G12C U13G A15C A36U C55G | ≤ 0.5
65 | G12C U16A C60G C61U | ≤ 0.5
66 | G12C U16C A42C C49U | 0.594
67 | G12C U16C C31G | ≤ 0.5
68 | G12C U16C U28A C60U | ≤ 0.5
69 | G12C U19A | 0.742
70 | G12C U19A C27G | 0.692
71 | G12C U19A C27G A65C G68A | ≤ 0.5
72 | G12C U26A U35A | ≤ 0.5

Row | Variant | yeast fitness
73 | G12C U26C A37G | ≤ 0.5
74 | G12C U28A | 1.04
75 | G12C U28A C66U G68A | ≤ 0.5
76 | G12C U28A G50A | 0.606
77 | G12C U28C C30U C66A | ≤ 0.5
78 | G12C U28C U35A G38A C46G C62U | ≤ 0.5
79 | G12C U32C A37C A45G A57C | ≤ 0.5
80 | G12C U32C A65G | 0.569
81 | G12C U32G A40U A57U A65U | 0.568
82 | G12C U32G C33G | 0.543
83 | G12C U32G C33G G48C | ≤ 0.5
84 | G12C U32G C49G C55A | ≤ 0.5
85 | G12C U47A G52C | ≤ 0.5
86 | G12C U47A U54C | 0.519
87 | G12C U47C | 0.958
88 | G12C U54A | 0.701
89 | G12C U54C | 0.702
90 | G12C U59C A69C | 0.665
91 | G12C U59G | 0.79
92 | G12U C30G | ≤ 0.5
93 | G12U C33U C34G | ≤ 0.5
94 | G12U C60G | ≤ 0.5
95 | G12U G23A A36G G39A | ≤ 0.5
96 | G12U G38A G52A G56C | ≤ 0.5

Row | Variant | yeast fitness
97 | G12U U54C | 0.59
98 | U13A A14C C22A C31A A37G C55U A57G | ≤ 0.5
99 | U13A A14C C22A G48C A69U | ≤ 0.5
100 | U13A A14C C22A U54C | ≤ 0.5
101 | U13A A14C U19C U32A G63C | 0.64
102 | U13A A14U C24G U28G C31U C66U | ≤ 0.5
103 | U13A A14U C27G C46G | 0.553
104 | U13A A15C C46U | 0.612
105 | U13A A15G A65G | 0.877
106 | U13A A15G C22G C24U G44A U53G | ≤ 0.5
107 | U13A A15G C22G U28A | 0.619
108 | U13A A15G C27U A57G | ≤ 0.5
109 | U13A A15G C27U C62A G63A A70C | ≤ 0.5
110 | U13A A15G U47A U64G | ≤ 0.5
111 | U13A A20C | 0.715
112 | U13A A20C A40U | ≤ 0.5
113 | U13A A20C C34U G50C A69U | ≤ 0.5
114 | U13A A20G | 0.888
115 | U13A A20G A21U A40U | ≤ 0.5
116 | U13A A20G C24U U59C | ≤ 0.5
117 | U13A A20G G41A G51C G67C | ≤ 0.5
118 | U13A A20U A37C | 0.557
119 | U13A A21C | 0.65
120 | U13A A21C C24A G25C C66G | 0.512

Row | Variant | yeast fitness
121 | U13A A36G | 1.02
122 | U13A A36G A43U G51A | ≤ 0.5
123 | U13A A36G G56A | 0.679
124 | U13A A37U | 0.63
125 | U13A A37U U53G | 0.536
126 | U13A A40C | 0.789
127 | U13A A40C A69G | 0.629
128 | U13A A40C U53A | 0.53
129 | U13A A40G | 0.733
130 | U13A A40G A42G A57C C66U | 0.522
131 | U13A A40G U47G G63C | 0.535
132 | U13A A42C | 1.05
133 | U13A A42C C66U | 0.76
134 | U13A A42G | 0.851
135 | U13A A42U A57C C61U A65U | ≤ 0.5
136 | U13A A42U A70G | 0.745
137 | U13A A42U C66U | 0.704
138 | U13A A43C A57C A70U | 0.551
139 | U13A A43G A45G G50C C60A A69C | 0.534
140 | U13A A43U G50A U54G G68C | ≤ 0.5
141 | U13A A45G A65C | 0.656
142 | U13A A45G G58C A69U A70U | 0.603
143 | U13A A45U | 1
144 | U13A A57U | 0.681

Row | Variant | yeast fitness
145 | U13A A57U U64G A65G | ≤ 0.5
146 | U13A A69U | 0.984
147 | U13A C22A A36U | ≤ 0.5
148 | U13A C22A A36U A65G | ≤ 0.5
149 | U13A C22A A42U | 0.582
150 | U13A C22A C29A G41C G50C | ≤ 0.5
151 | U13A C22A C46U | 0.633
152 | U13A C22G C24A C46G C55U | 0.551
153 | U13A C22G C24A C46G C55U C61A | ≤ 0.5
154 | U13A C22G C31G C61A | 0.512
155 | U13A C22G G25C C27U C30G | ≤ 0.5
156 | U13A C22G U32C A42C G48C C55G G63A G68C | ≤ 0.5
157 | U13A C22G U59G A65U | ≤ 0.5
158 | U13A C22U A37G | 0.533
159 | U13A C22U C66U | 0.534
160 | U13A C24A A45C | ≤ 0.5
161 | U13A C24A A45U G50A G56A | ≤ 0.5
162 | U13A C24A C30A | 0.605
163 | U13A C24G G25A C31U | ≤ 0.5
164 | U13A C24G U28A C30U C31G G41C G56A A57C | ≤ 0.5
165 | U13A C24U C55G | 0.537
166 | U13A C24U G51C | 0.542
167 | U13A C24U U35A A43C G50C | ≤ 0.5
